# Only some compounds are listed: those with a hit (about 4.3% of all), similar ones and a draw of the others.
# Beta2AR agonist – beta2AR agonists driving receptor internalization, primary screen, cell-based, FAP fluorogen, flow cytometry. Beta-2 adrenergic receptor (Homo sapiens), P07550. Am2.2-beta2AR cells. response, % (no concentration beside the values). actives 0.43% (n = 340,000). AID 504454, 2011;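 active = response above a set limit, near 3 SD of response in nonfluorescent compounds, cut at about 42% in these data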
# TAAR1 agonist – human TAAR1 agonists, primary screen, Fluo-8 calcium fluorescence, CHO RD-HGA16 cells. Trace amine-associated receptor 1 (Homo sapiens), Q96RJ0. vehicle wells 0%, saturating PEA agonist 100%. activation, % at 3 µM. actives 0.99% (n = 360,000). AID 624467, 2012;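 active = activation above the mean activation of all test compounds in the run plus 3 SD, cut at about 38% in these data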
#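 System: CHO-derived RD-HGA16 cells with stable Gα16 and human TAAR1 / Times: 17-24 h plating, Fluo-8 75 min 37 °C, 30 min RT / Technique: calcium-sensitive Fluo-8 signal, excitation 470-495, emission 515-575 nm / Measure: % activation relative to PEA EC100 response / Benchmarks: DMSO and PEA EC100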
# HTR2A ag – mouse Htr2a agonists via beta-arrestin recruitment, primary screen, cell-based, luminescence; 5-hydroxytryptamine receptor 2A (Mus musculus), P35363; CHO-K1 mHTR2A beta-arrestin complementation; percent of 30 µM serotonin response; activation, % at 7.6 µM; actives 0.66% (n = 360,000); AID 624169, 2012;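 active = activation above a run cutoff, the mean activation of all tested compounds plus 3 SD, cut at about 14% in these data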;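 also: 0% = plate median of compound wells and 100% = 30 µM serotonin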
# Target sequence (P35363 whole entry, looked up): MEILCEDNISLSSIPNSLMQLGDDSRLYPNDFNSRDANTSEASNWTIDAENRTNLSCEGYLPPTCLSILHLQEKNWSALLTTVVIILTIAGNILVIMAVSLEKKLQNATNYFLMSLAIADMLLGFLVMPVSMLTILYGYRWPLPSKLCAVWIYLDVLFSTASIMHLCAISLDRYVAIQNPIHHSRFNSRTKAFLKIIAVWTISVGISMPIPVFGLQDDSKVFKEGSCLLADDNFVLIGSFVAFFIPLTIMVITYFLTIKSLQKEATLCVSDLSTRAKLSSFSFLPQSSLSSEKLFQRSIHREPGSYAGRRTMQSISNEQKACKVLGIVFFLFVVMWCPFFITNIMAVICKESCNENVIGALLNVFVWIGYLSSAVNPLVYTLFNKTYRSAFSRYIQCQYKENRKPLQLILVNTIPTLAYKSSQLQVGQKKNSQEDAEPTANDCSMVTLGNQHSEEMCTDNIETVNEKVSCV
# MC4R antagonist – MC4R antagonists of cAMP signaling, primary screen, cell-based, TR-FRET, antagonist arm of biased-ligand search; actives 0.48% (n = 360,000); Melanocortin receptor 4 (Homo sapiens), P32245; inhibition, % at 6.5 µM; MC4R-expressing cells, MTII-stimulated cAMP, LANCE TR-FRET;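 active = inhibition above its plate's cutoff, the mean of tested wells on that plate plus 3 SD, cut at about 29% in these data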;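 also: 0% = Melanotan II alone and 100% = Melanotan II plus saturating MCL0020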
#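 System – human MC4R-expressing U2OS cells · Also added – Melanotan II · Dosing – one concentration, 6.5 µM nominal · Timing – 30-min compound, 1-h challenge, 1-h detection, room temperature · Measured by – Eu-cAMP/anti-cAMP TR-FRET, emission 671 nm · Replicates – singlicate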
# MC4R ag barr – MC4R agonists recruiting beta-arrestin, primary screen, cell-based, luminescence, agonist arm of biased-ligand search; activation, % at 8.9 µM; U2OS MC4R beta-arrestin complementation; percent of melanotan II response, DMSO zero; AID 540308, 2011; actives 0.98% (n = 360,000);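 active = activation above a per-plate cutoff, the mean activation of sample wells on that plate plus 3 SD, cut at about 8% in these data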
# TAAR1 antag – human TAAR1 antagonists, primary screen, Fluo-8 calcium fluorescence, CHO RD-HGA16 cells; Trace amine-associated receptor 1 (Homo sapiens), Q96RJ0; antagonist; inhibition, % at 3 µM; actives 1.5% (n = 360,000); AID 624466, 2012;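 active = inhibition above a per-plate cutoff, the mean inhibition of test compounds on that plate plus 3 SD, cut at about 49% in these data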;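 also: 0% = DMSO plus EC80 beta-PEA response and 100% = DMSO alone without agonist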
#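 Material: RD-HGA16 CHO cells with stable hTAAR1 and Gα16; Dosing: single nominal final test compound concentration of 3 µM; Schedule: seeding 17-24 h prior, 75-min 37 °C, 30-min RT dye loading; Detection: kinetic Fluo-8 calcium fluorescence measurement; Measure: % inhibition from peak post-agonist over basal fluorescence ratio; Benchmarks: vehicle and agonist controls.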
# U2OS cAMP counter – nonselective cAMP signaling inhibitors, parental cells, counter-screen for MC4R biased antagonist project, cell-based, TR-FRET, U2OS, forskolin, triplicate | shares compounds with MC4R antagonist | LANCE TR-FRET | inhibition, % at 6.5 µM | actives 26% (n = 1,600) | AID 602193, 2012;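 active = mean inhibition over triplicates above the low-control well mean plus 3 SD, set per campaign, cut at about 13% in these data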;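 also: signal is single emission at 671 nm which falls as cellular cAMP rises; 0% = forskolin-stimulated wells and 100% = buffer without forskolin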
# MC4R antag conf – MC4R cAMP antagonists, retest, confirmation, cell-based, TR-FRET; shares compounds with MC4R antagonist; MC4R-expressing cells, MTII-stimulated cAMP; inhibition, % at 6.5 µM; actives 27% (n = 1,600); in the data active = inhibition above about 29%;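 also: 0% = agonist stimulated wells alone and 100% = agonist stimulated wells plus saturating reference antagonist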
# The depositor's hits bear a star; x = not tested or not shown.
SMILES,Beta2AR agonist,TAAR1 agonist,HTR2A ag,MC4R antagonist,MC4R ag barr,TAAR1 antag,U2OS cAMP counter,MC4R antag conf
O=C(Nc1cc(Cl)ccc1-n1cncn1)c1cc(F)c(F)c(F)c1F,-4.3,2.9,2.6,30.6*,1.5,-14.2,24.1*,50.4*
CCC(C)Sc1cc(-c2nc3ccc(C)cn3c2NCc2ccccc2)ccc1OC (centres undefined),30.8,3.5,10.0,47.3*,-3.0,72.2*,27.3*,77.5*
CC1(C(=O)N/N=C/c2c(F)c(F)c(F)c(F)c2F)CC1(Cl)Cl (centres undefined),28.8,-2.3,2.0,32.2*,-3.4,-34.7,11.2,54.5*
CCOC1=C2[C@@H](CN(S(=O)(=O)c3ccccc3)[C@H]2c2ccccc2)[C@H]2C(=O)N(c3ccccc3)C(=O)[C@H]2C1,x,-0.5,-4.1,x,x,-12.1,x,x
O=C(Nc1ccc(F)cc1)c1nn(-c2ccccc2)c(=O)cc1Cl,3.0,5.4,14.0,30.6*,-1.3,21.0,29.8*,38.0*
O=S(=O)(/C(=C\c1ccc(C(F)(F)F)cc1)c1nc2ccccc2[nH]1)c1ccccc1,21.9,x,-8.8,32.5*,-0.9,x,12.2,34.9*
O=c1cc(-c2ccncc2)oc2c1ccc1ccccc12,5.8,7.2,2.5,-19.2,-1.5,-2.6,x,x
N#Cc1nc(-c2ccccc2F)oc1NCCc1ccccc1,4.3,7.4,8.4,-5.6,-0.4,11.4,x,x
ON=Cc1ccnc2ccccc12,x,1.1,5.1,-5.3,-1.9,-6.0,x,x
Cc1ccc2[nH]c3c(=S)nc[nH]c3c2c1,0.6,-1.4,-5.5,48.2*,-2.2,4.2,12.6,11.1
Cc1ccnc(OC(C(=O)O)C(OCc2ccccc2)(c2ccc(F)cc2)c2ccc(F)cc2)n1 (centres undefined),4.7,0.8,8.9,7.1,-1.3,-27.3,x,x
CSCCC(NC(=O)c1ccc([N+](=O)[O-])cc1Cl)C(=O)OC(C)C(=O)NCc1ccco1 (centres undefined),15.7,-0.9,2.9,28.7*,-2.1,-22.0,8.5,18.4
CN(Cc1ccccc1)C(=O)c1[nH]cnc1C(=O)Nc1cccc(Cl)c1,-4.3,2.3,-7.4,-3.2,0.4,8.9,x,x
CSc1ccc(OC2CCCCC2NS(=O)(=O)c2ccc(Cl)cc2)cc1 (centres undefined),0.8,12.8,-4.1,30.7*,1.5,2.8,0.2,15.7
COc1ccc(C(CNC(=O)c2cc(F)c(F)c(F)c2F)N2CCOCC2)cc1 (centres undefined),9.6,-1.6,0.5,31.2*,-1.9,2.9,18.7*,36.0*
Nc1nonc1C(=O)NCCNCc1ccccc1OCc1ccccc1F,-6.6,14.8,-7.8,2.5,-1.7,21.7,x,x
CCOc1ccccc1CN1CCNC(=O)C1CC(=O)NCCc1ccccn1 (centres undefined),0.3,18.2,0.1,-2.6,-1.2,-23.0,x,x
C/C=C/c1ccc(OCC(=O)Nc2cc(C(F)(F)F)ccc2N2CCOCC2)c(OC)c1,-8.4,-0.7,-5.3,3.0,0.0,-0.6,x,x
Cc1nn(CC(=O)NNC(=O)c2ccccc2F)c([N+](=O)[O-])c1Br,-3.0,-1.0,-0.6,37.2*,3.3,2.8,1.5,-12.2
CCC(=O)Nc1cccc(NC(=S)NC(=O)Cc2ccccc2)c1,-1.1,10.8,-0.1,2.7,-1.0,8.4,x,x
Cc1ccc(OCc2ccccc2Br)c([N+](=O)[O-])n1,-1.9,-2.5,1.4,-1.2,-1.8,-31.8,x,x
CN(C)C(=O)c1cn(-c2ccc(Cl)cc2)c(=O)c2ccccc12,-1.0,9.1,-0.7,32.1*,-2.2,-2.4,-1.5,-14.8
CCCCn1c(N)c(N(CCOC)C(=O)c2c(CC)noc2C)c(=O)[nH]c1=O,3.4,21.6,7.4,8.8,3.7,-11.5,x,x
O=C(COC(=O)c1cc(S(=O)(=O)N2CCCC2)ccc1O)Nc1ccc(S(=O)(=O)N2CCOCC2)cc1,4.9,4.3,-2.2,33.0*,1.6,-12.3,-9.8,-26.3
ClCC1NCC(c2ccccc2Cl)c2c1[nH]c1ccccc21 (centres undefined),-1.1,7.2,-4.5,36.5*,2.9,-6.0,2.0,2.7
SMILES,Beta2AR agonist,TAAR1 agonist,HTR2A ag,MC4R antagonist,MC4R ag barr,TAAR1 antag,U2OS cAMP counter,MC4R antag conf
O=C1Nc2ccccc2Nc2ccc([N+](=O)[O-])cc21,11.2,5.4,-7.2,21.6,-2.4,-11.5,x,x
COc1ccc(Cn2c(O)c(C=Nc3ccccc3C(=O)O)c3ccccc3c2=O)cc1,0.8,-1.9,10.8,31.9*,0.3,-86.2,9.1,9.8
Cc1ccccc1COc1cccc(/C=N/NC(=O)c2nnn(-c3nonc3N)c2C)c1,3.8,0.5,-0.7,31.7*,4.1,7.5,3.2,8.6
Cc1ccccc1NC(=O)CC1S/C(=N/c2nccs2)N(C)C1=O (centres undefined),14.0,5.0,2.0,11.0,0.8,2.6,x,x
COc1ccccc1Cn1c(=S)[nH]c2ccc(F)cc2c1=O,-6.2,-1.1,-5.0,65.2*,-1.8,-7.5,50.1*,100.3*
CCCCOc1ccc(C(NC(=O)OCC)NC(=O)OCC)cc1,-5.0,-0.2,1.8,28.6*,-1.9,-5.6,-0.1,2.5
O=C(CSc1nnc2c(n1)[nH]c1ccccc12)Nc1ccc(N2CCOCC2)cc1,0.2,-2.0,7.5,10.1,-1.9,13.9,x,x
CCOc1ccc(OCC)c(C2C(C#N)=C(N)N(c3cccnc3)C3=C2C(=O)CC(C)(C)C3)c1 (centres undefined),-2.0,4.7,2.4,7.2,-0.1,-9.4,x,x
O=C(NC(=S)Nc1cccc([N+](=O)[O-])c1)c1ccccc1,-5.3,1.2,2.1,32.7*,-0.1,-8.9,1.5,-8.7
CCOc1cc(NC(=S)NCC2CCCO2)c(OCC)cc1NC(=O)c1ccccc1C (centres undefined),7.7,2.1,-0.8,29.8*,-0.5,6.4,-8.3,-16.4
COc1ccc(C2/C=C\CN(C(=O)OCc3ccccc3)CC(=O)N2Cc2ccc(F)cc2)cc1 (centres undefined),-0.2,11.4,-1.9,10.9,4.2,9.3,x,x
CCN(CC)CCN(C(=O)CCS(=O)(=O)c1ccccc1)c1nc2cc(C)cc(C)c2s1,10.1,9.7,-1.3,8.7,1.8,-11.1,x,x

# Compound activity (PubChem BioAssay)
